For experiment [1], the system named is Rattus norvegicus. Description: Hypoglycemic activity in normal 16 hrs fasted Wistar rat assessed as reduction in serum glucose level at 100 mg/kg, po after 1 hr by glucose oxidase method. The class given is functional. In a few lines:
(§1)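 Male Wistar rats, 160–190 g, fasted ≥16 h with free water. Groups: control, vehicle (0.5 mL 1% EtOH–H2O) and compound by oral gavage. Retro-orbital blood drawn and centrifuged; serum glucose by glucose oxidase at 0, 1, 2 and 3 h. Mean ± SEM, n = 6 in duplicate, compared with the 0 h value.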

A short description of experiment [2]: Antioxidant activity in asolectin liposome assessed as inhibition of ascorbyl radical-induced lipid peroxidation by TBARS assay. Type of experiment: functional. In a few lines: (§2)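 Egg-yolk phosphatidylcholine or soybean asolectin bilayer liposomes made by cholate/deoxycholate solubilisation then dialysis; lipid 12.5 mg/mL. Ascorbyl-radical peroxidation started with 25 µM FeSO4 plus 500 µM ascorbate. TBARS read with extinction coefficient 1.56 × 10^5 M-1 cm-1; IC50 derived; mean ± SEM, n = 3 in duplicate.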

Experiment [3] has as its system Rattus norvegicus. The experiment in a line: Hypoglycemic activity in diabetic 16 hrs fasted Wistar rat assessed as reduction in alloxan-induced serum glucose level at 100 mg/kg, po after 3 hrs by glucose oxidase method. The class given is functional. Put shortly: (§3)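 Male Wistar rats, 160–190 g. Alloxan monohydrate 60 mg/kg i.v. in 0.9% NaCl given after an overnight fast. Rats with serum glucose 25–30.5 mmol/L at 72 h were fasted and randomized to diabetic, vehicle (0.5 mL 1% EtOH–H2O) or compound groups. Compound given by oral gavage. Retro-orbital serum glucose by glucose oxidase at 0, 1, 2 and 3 h. Mean ± SEM, n = 6 in duplicate, compared with 0 h.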

Experiment [4] deals with Rattus norvegicus. Description: Hypoglycemic activity in diabetic 16 hrs fasted Wistar rat assessed as reduction in alloxan-induced serum glucose level at 50 mg/kg, po after 3 hrs by glucose oxidase method. Type of experiment: functional. In a few lines: as §3
In experiment [5] the test system is Liver microsomes. The experiment in a line: Antioxidant activity in Wistar rat liver microsomes assessed as inhibition of hydroxyl radical-induced lipid peroxidation by TBARS assay. Type of experiment: functional, Microsome. In a few lines: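 Male Wistar rat liver microsomes, isolated by differential centrifugation with calcium aggregation and stored at -70 °C, at 2 mg protein/mL in 0.1 M KH2PO4 pH 7.4. Hydroxyl-radical peroxidation started with 25 µM FeCl2, 2.8 mM H2O2 and 100 µM sodium ascorbate. TBARS read with extinction coefficient 1.56 × 10^5 M-1 cm-1; IC50 derived; mean ± SEM, n = 3 in duplicate.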
(In general: Liver microsomes are a subcellular fraction often used to study metabolism.)

The test system of experiment [6] is Rattus norvegicus. Description: Hypoglycemic activity in normal 16 hrs fasted Wistar rat assessed as reduction in serum glucose level at 100 mg/kg, po after 2 hrs by glucose oxidase method. Type of experiment: functional. Put shortly:
as §1

Experiment [7] concerns Rattus norvegicus. The experiment in a line: Hypoglycemic activity in diabetic 16 hrs fasted Wistar rat assessed as reduction in alloxan-induced serum glucose level at 200 mg/kg, po after 2 hrs by glucose oxidase method. The class given is functional. Put shortly:
as §3

The subject of experiment [8] is Rattus norvegicus. Description: Hypoglycemic activity in normal 16 hrs fasted Wistar rat assessed as reduction in serum glucose level at 200 mg/kg, po after 1 hr by glucose oxidase method. Type of experiment: functional. In a few lines:
as §1

The subject of experiment [9] is Rattus norvegicus. Description: Hypoglycemic activity in diabetic 16 hrs fasted Wistar rat assessed as reduction in alloxan-induced serum glucose level at 200 mg/kg, po after 1 hr by glucose oxidase method. Type of experiment: functional. In a few lines: as §3
Experiment [10] concerns Rattus norvegicus. Description: Hypoglycemic activity in diabetic 16 hrs fasted Wistar rat assessed as reduction in alloxan-induced serum glucose level at 50 mg/kg, po after 1 hr by glucose oxidase method. The class given is functional. Put shortly: as §3
In experiment [11] the test system is Rattus norvegicus. Description: Hypoglycemic activity in normal 16 hrs fasted Wistar rat assessed as reduction in serum glucose level at 200 mg/kg, po after 3 hrs by glucose oxidase method. The class given is functional. Put shortly: as §1
Experiment [12] deals with Rattus norvegicus. The experiment in a line: Hypoglycemic activity in normal 16 hrs fasted Wistar rat assessed as reduction in serum glucose level at 100 mg/kg, po after 3 hrs by glucose oxidase method. Type of experiment: functional. Put shortly:
as §1

Experiment [13] relates to Rattus norvegicus. Description: Hypoglycemic activity in diabetic 16 hrs fasted Wistar rat assessed as reduction in alloxan-induced serum glucose level at 100 mg/kg, po after 2 hrs by glucose oxidase method. Type of experiment: functional. In a few lines: as §3
The subject of experiment [14] is Lung. The experiment in a line: Antioxidant activity in Wistar rat lung assessed as maximal inhibition of myeloperoxidase at 400 uM.
The subject of experiment [15] is Liver microsomes. Description: Antioxidant activity in Wistar rat liver microsomes assessed as inhibition of ascorbyl radical-induced lipid peroxidation by TBARS assay. The class given is functional, Microsome. Put shortly: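 Microsomes from male Wistar rat liver, isolated by differential centrifugation with calcium aggregation and stored at -70 °C; protein by Lowry, fixed at 2 mg/mL. Ascorbyl-radical peroxidation started with 25 µM FeSO4 plus 500 µM ascorbate. TBARS read with extinction coefficient 1.56 × 10^5 M-1 cm-1; IC50 derived; mean ± SEM, n = 3 in duplicate.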

For experiment [16], the system named is Radical scavenging activity. Description: Antioxidant activity assessed as DPPH radical scavenging activity. Type of experiment: functional. In a few lines:
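DPPH in EtOH, 200 μM, in the medium; radical loss read as absorbance decrease at 515 nm.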
In general terms: Loss of DPPH colour is used to gauge radical scavenging.

Experiment [17] concerns Rattus norvegicus. Description: Hypoglycemic activity in diabetic 16 hrs fasted Wistar rat assessed as reduction in alloxan-induced serum glucose level at 200 mg/kg, po after 3 hrs by glucose oxidase method. Type of experiment: functional. In a few lines:
as §3

The subject of experiment [18] is Rattus norvegicus. The experiment in a line: Hypoglycemic activity in 16 hrs fasted Wistar rat assessed as reduction in serum glucose level at 100 mg/kg, po measured after 60 mins of glucose challenge by oral glucose tolerance test. The class given is functional. Put shortly:
(§4)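 Male Wistar rats, 160–190 g, fasted ≥16 h with water allowed. Oral gavage of glucose 4 g/kg alone or with compound 100 mg/kg. Controls: untreated rats and tolbutamide 100 mg/kg. Blood drawn from the retro-orbital plexus before and at 30, 60, 90 and 180 min after the load. Serum glucose by glucose oxidase; mean ± SEM, n = 3 in duplicate.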

Experiment [19] has as its system Rattus norvegicus. The experiment in a line: Hypoglycemic activity in 16 hrs fasted Wistar rat assessed as reduction in serum glucose level at 100 mg/kg, po measured after 90 mins of glucose challenge by oral glucose tolerance test. The class given is functional. In a few lines: as §4
The subject of experiment [20] is Rattus norvegicus. The experiment in a line: Hypoglycemic activity in diabetic 16 hrs fasted Wistar rat assessed as reduction in alloxan-induced serum glucose level at 50 mg/kg, po after 2 hrs by glucose oxidase method. The class given is functional. Put shortly: as §3
Experiment [21] can be described thus: Antioxidant activity in 1-alpha-phosphatidylcholine liposome assessed as inhibition of ascorbyl radical-induced lipid peroxidation by TBARS assay. The class given is functional. Put shortly:
as §2

Experiment [22] concerns Rattus norvegicus. Description: Hypoglycemic activity in normal 16 hrs fasted Wistar rat assessed as reduction in serum glucose level at 200 mg/kg, po after 2 hrs by glucose oxidase method. Type of experiment: functional. In a few lines: as §1
Experiment [23] concerns Lung. Description: Antioxidant activity in Wistar rat lung assessed as half maximal inhibition of myeloperoxidase. Type of experiment: functional, tissue-based. Put shortly:
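Enzyme source: rat lung homogenised in ice-cold phosphate buffer. Activity was read as the slope of absorbance at 450 nm with o-dianisidine-2HCl and H2O2 and converted to units against a standard curve of commercial enzyme. Each concentration point was monitored kinetically, and the concentration giving half-maximal inhibition (K0.5) was taken from the inhibition curve.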

Experiment [24] has as its system Rattus norvegicus. Description: Hypoglycemic activity in normal 16 hrs fasted Wistar rat assessed as reduction in serum glucose level at 50 mg/kg, po after 2 hrs by glucose oxidase method. Type of experiment: functional. In a few lines: as §1
Experiment [25] relates to Rattus norvegicus. Description: Hypoglycemic activity in 16 hrs fasted Wistar rat assessed as reduction in serum glucose level at 100 mg/kg, po measured after 180 mins of glucose challenge by oral glucose tolerance test. The class given is functional. In a few lines:
as §4

The subject of experiment [26] is Rattus norvegicus. Description: Hypoglycemic activity in normal 16 hrs fasted Wistar rat assessed as reduction in serum glucose level at 50 mg/kg, po after 1 hr by glucose oxidase method. Type of experiment: functional. In a few lines: as §1
The test system of experiment [27] is Rattus norvegicus. The experiment in a line: Hypoglycemic activity in 16 hrs fasted Wistar rat assessed as reduction in serum glucose level at 100 mg/kg, po measured after 30 mins of glucose challenge by oral glucose tolerance test. Type of experiment: functional. Put shortly: as §4
The test system of experiment [28] is Rattus norvegicus. The experiment in a line: Hypoglycemic activity in diabetic 16 hrs fasted Wistar rat assessed as reduction in alloxan-induced serum glucose level at 100 mg/kg, po after 1 hr by glucose oxidase method. The class given is functional. Put shortly:
as §3

Experiment [29] has as its system Rattus norvegicus. Description: Hypoglycemic activity in normal 16 hrs fasted Wistar rat assessed as reduction in serum glucose level at 50 mg/kg, po after 3 hrs by glucose oxidase method. Type of experiment: functional. Put shortly:
as §1

Calls of active or inactive are those of the source. The rule behind the calls is not given here.

A word on the IC50: it is the concentration that gives 50% inhibition. On to `C[C@@H]1O[C@@H](Oc2cc(O)c3c(=O)c(O[C@@H]4O[C@@H](C)[C@H](O)[C@@H](O)[C@H]4O)c(-c4ccc(O)cc4)oc3c2)[C@H](O)[C@H](O)[C@H]1O` [KAEMPFERITRIN], for which the Activity came to 5.4 mmol/L in experiment [1]; 24 mmol/L in [3]; 25.3 mmol/L in experiment [4]; 5.5 mmol/L in [6]; 22.2 mmol/L in [7]; 4.5 mmol/L in experiment [8]. The Activity in experiment [9] was found to be 22.4 mmol/L; in experiment [10] it was 23.5 mmol/L; in [11] it was 5.1 mmol/L; in experiment [12], 6.2 mmol/L; in experiment [13] it was 24 mmol/L; in experiment [17], 22.4 mmol/L. Besides, the Activity in [18] worked out at 8.8 mmol/L; in experiment [19], 8.2 mmol/L; in experiment [20], 25.2 mmol/L; in experiment [22], 5 mmol/L; in experiment [24] it was 5.9 mmol/L; in [25], 6.7 mmol/L. The Activity in experiment [26] is 5.5 mmol/L; in [27], 9.5 mmol/L; in experiment [28], 24.3 mmol/L; in experiment [29], 6.2 mmol/L. The IC50 in experiment [2] was determined as 223 µM; in [5] it was 85 µM; in experiment [15] it was 320 µM; in experiment [16] it was 84 µM; in experiment [21], 112 µM. The outcome in [14] was Active. Further, the K in experiment [23] was determined as 86 µM.

With `O=c1c(O)c(-c2ccc(O)c(O)c2)oc2cc(O)cc(O)c12` [QUERCETIN], the half-inhibitory concentration (IC50) was 80 µM in [2], 7.5 µM in experiment [5], 125 µM in [15] and 80 µM in [21].

`CCCCNC(=O)NS(=O)(=O)c1ccc(C)cc1` [TOLBUTAMIDE]: the Activity in [18] is 6.3 mmol/L; in [19] it was 5.9 mmol/L; in experiment [25], 5.2 mmol/L; in experiment [27], 7.8 mmol/L.
